Among the data in ChEMBL document CHEMBL3108780, “Synthesis, characterization, cytotoxicity and antibacterial activity of an anthracenyl-linked bis(pyrazolyl)methane ligand and its zinc(II) complexes” (Eur J Med Chem, 2014) are MIC50 and IC50 values, retold here.

One test concerns Staphylococcus aureus. Briefly: Antibacterial activity against Staphylococcus aureus ATCC 25923 after 24 hrs by MTT assay. The settings on record: ATCC 25923, 24 h. It counts as functional. Summed up: (§1)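 Broth microdilution per CLSI; compounds dissolved in DMSO (stock […]) and serially diluted in sterilized liquid medium (50% v/v DMSO in PBS). Inoculum about 10^5 cfu/mL, incubated 37 °C for 24 h. Growth read colorimetrically with MTT dye, OD at 550 nm; MIC50 determined.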

For another test, the system named is Huh-7. Briefly: Cytotoxicity against human HuH7 cells after 48 hrs by MTT assay. The settings on record: Huh-7, 48 h. It counts as functional, cell-based. Summed up:
(§2)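 Cells seeded at 2 × 10^4 cells/mL, preincubated 24 h at 37 °C, 5% CO2. Compounds from DMSO mother solutions diluted in complete medium (DMSO ≤0.1%), added at pre-set concentrations with 5-fluorouracil and cisplatin as references. 48 h exposure, then MTT (2.5 mg/mL in PBS) 4 h, SDS/isobutanol/HCl solubilisation overnight, OD 570 nm. Triplicate wells, assays repeated ≥3 times; IC50.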
For orientation: Formazan colour is commonly taken as a measure of viable cells.

A further test has as its system Bacillus spizizenii. Briefly: Antibacterial activity against Bacillus subtilis ATCC 6633 after 24 hrs by MTT assay. It counts as functional. As to conditions: ATCC 6633, 24 h. Summed up: as §1
The next test concerns A549. In words: Cytotoxicity against human A549 cells after 48 hrs by MTT assay. It counts as functional, cell-based. As to conditions: A549, 48 h. Put shortly: as §2
The next test deals with MDA-MB-435. Briefly: Cytotoxicity against human MDA-MB-435 cells after 48 hrs by MTT assay. As to conditions: MDA-MB-435, 48 h. It counts as functional, cell-based. Summed up:
as §2

A further test has as its system Escherichia coli. Briefly: Antibacterial activity against Escherichia coli ATCC 35218 after 24 hrs by MTT assay. As to conditions: ATCC 35218, 24 h. It counts as functional. Summed up:
as §1

The next test deals with Pseudomonas putida. Briefly: Antibacterial activity against Pseudomonas putida ATCC 49128 after 24 hrs by MTT assay. It counts as functional. The settings on record: ATCC 49128, 24 h. Put shortly: as §1

The structures appear in SMILES notation. Converted amounts (≈) assume the structure as drawn.

Take `c1ccc2c(C(n3cccn3)n3cccn3)c3ccccc3cc2c1`: the MIC50 against Staphylococcus aureus is 2.13 µg/mL (≈ 6.57 µM); against Bacillus spizizenii, 3.26 µg/mL (≈ 10 µM); in the test on Escherichia coli, 4.8 µg/mL (≈ 14.8 µM); against Pseudomonas putida, 1.54 µg/mL (≈ 4.76 µM). Moreover, the results for the IC50 in the test with Huh-7, with A549 and with MDA-MB-435 were 28 µg/mL (≈ 86.2 µM), 9.77 µg/mL (≈ 30.1 µM) and 23.8 µg/mL (≈ 73.3 µM), respectively.

In the case of `O=c1[nH]cc(F)c(=O)[nH]1` [FLUOROURACIL], the IC50 with Huh-7 was determined as 20 µg/mL (≈ 154 µM); with A549, 24.9 µg/mL (≈ 191 µM); in the test on MDA-MB-435 it was 25.6 µg/mL (≈ 197 µM).

`O=C(N[C@H](CO)[C@H](O)c1ccc([N+](=O)[O-])cc1)C(Cl)Cl` [CHLORAMPHENICOL]: the MIC50 against Staphylococcus aureus came out at 0.499 µg/mL (≈ 1.54 µM); with Bacillus spizizenii, 1.25 µg/mL (≈ 3.88 µM); against Escherichia coli it was 3.04 µg/mL (≈ 9.41 µM); against Pseudomonas putida, 0.182 µg/mL (≈ 0.563 µM).

The term MIC50 denotes an inhibitory concentration at the 50% level, which refers to growth in some studies and to a panel of isolates in others. A lower MIC50 goes with higher susceptibility. The IC50 is the concentration that gives 50% inhibition.
